Source: ChEMBL document CHEMBL1157072 (Bioorg Med Chem, 2010)
≈ marks a conversion by molar mass, not a printed value. Numbered stars: 1 amine (or outer) side, 2 acyl side, 3 side chain; on linkers, the order of the positions; unused ones are H or OH. Bridge positions count the residues as written; N and C are the ends. Square brackets hold non-standard residues; d marks the D form. Peptide text beside a SMILES is read from it. I, II: the chains in the order shown. Actinocin(1to9) = Cc1c2oc3c(C)ccc(C(=O)[*:2])c3nc-2c(C(=O)[*:1])c(N)c1=O; NMeV = CN[C@H](C(=O)O)C(C)C; Sar = CNCC(=O)O

Assays:
Staphylococcus aureus [1] = assay: Antibacterial activity against Staphylococcus aureus NCTC 8325 after 16 to 20 hrs by broth microdilution method; format: functional
Procedure, shortened: (§1)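 Broth microdilution in cation-adjusted Mueller Hinton broth. Compounds were serially diluted twofold in DMSO at 50-fold final strength (2% DMSO final). The inoculum was 1 × 10^4 cells per well. Plates were incubated at 37 °C for 16–20 h, and growth was read as absorbance at 600 nm.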

Staphylococcus aureus [2] = assay: microbe, parasite or virus in culture; conditions: isolate d20A1
Staphylococcus aureus [3] = assay: Antibacterial activity against Staphylococcus aureus NCTC 8325 after 16 to 20 hrs by broth microdilution method in presence of efflux pump inhibitor reserpine; format: functional
Procedure, shortened: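 Broth microdilution in cation-adjusted MHB with reserpine at 20 µg/ml final in the medium as efflux inhibitor. Twofold DMSO dilutions were made (2% DMSO final) with 1 × 10^4 cells per well. Incubation was 37 °C for 16–20 h, with growth read at 600 nm.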

Staphylococcus aureus [4] = assay: Antibacterial activity against Staphylococcus aureus NCTC 8325 harboring genetic deletion of mepR gene after 16 to 20 hrs by broth microdilution method; format: functional; procedure, shortened: as §1
Staphylococcus aureus [5] = assay: Antibacterial activity against Staphylococcus aureus NCTC 8325 harboring genetic deletion of mepRA gene after 16 to 20 hrs by broth microdilution method; format: functional; procedure, shortened: as §1
Staphylococcus aureus [6] = assay: Antibacterial activity against Staphylococcus aureus NCTC 8325 carrying expression vector pG154 after 16 to 20 hrs by broth microdilution method; format: functional; procedure, shortened: as §1
Staphylococcus aureus [7] = assay: Antibacterial activity against Staphylococcus aureus NCTC 8325 carrying expression vector pG154 after 16 to 20 hrs by broth microdilution method in presence of anhydrous tetracycline; format: functional
Procedure, shortened: (§2)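 Broth microdilution in cation-adjusted MHB containing anhydrous tetracycline at 100 ng/ml final to induce the pG154 expression vector. Twofold DMSO compound dilutions were used (2% DMSO final) with 1 × 10^4 cells per well. Incubation was 37 °C for 16–20 h, and absorbance was read at 600 nm.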

Staphylococcus aureus [8] = assay: Antibacterial activity against Staphylococcus aureus NCTC 8325 carrying expression vector pG154 with mepA gene after 16 to 20 hrs by broth microdilution method; format: functional; procedure, shortened: as §1
Staphylococcus aureus [9] = assay: Antibacterial activity against Staphylococcus aureus NCTC 8325 carrying expression vector pG154 with mepA gene after 16 to 20 hrs by broth microdilution method in presence of anhydrous tetracycline; format: functional; procedure, shortened: as §2
Staphylococcus aureus [10] = assay: Antibacterial activity against Staphylococcus aureus NCTC 8325 harboring genetic deletion of mepRA gene and carrying expression vector pG154 after 16 to 20 hrs by broth microdilution method; format: functional; procedure, shortened: as §1
Staphylococcus aureus [11] = assay: Antibacterial activity against Staphylococcus aureus NCTC 8325 harboring genetic deletion of mepRA gene and carrying expression vector pG154 after 16 to 20 hrs by broth microdilution method in presence of anhydrous tetracycline; format: functional; procedure, shortened: as §2
Staphylococcus aureus [12] = assay: Antibacterial activity against Staphylococcus aureus NCTC 8325 harboring genetic deletion of mepRA gene and carrying expression vector pG154 with mepA gene after 16 to 20 hrs by broth microdilution method; format: functional; procedure, shortened: as §1
Staphylococcus aureus [13] = assay: Antibacterial activity against Staphylococcus aureus NCTC 8325 harboring genetic deletion of mepRA gene and carrying expression vector pG154 with mepA gene after 16 to 20 hrs by broth microdilution method in presence of anhydrous tetracycline; format: functional; procedure, shortened: as §2
[14] = Dissociation constant, pKa of the compound; format: physicochemical
[15] = Selectivity ratio of MIC for MBX-1090-resistant Staphylococcus aureus isolate d20A1 to MIC for Staphylococcus aureus NCTC 8325; format: functional
Procedure, shortened: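 Ratio of resistant-mutant MIC to NCTC 8325 MIC. Both MICs came from broth microdilution in cation-adjusted MHB with 2% DMSO final and 1 × 10^4 cells per well, incubated at 37 °C for 16–20 h and read at 600 nm.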

Staphylococcus aureus [16] = assay: Upregulation of mepA gene expression in MBX-1090-resistant Staphylococcus aureus isolate d20A1 at 0.4 ug/ml by RT-PCR analysis relative to wild type; format: functional
Staphylococcus aureus [17] = assay: Upregulation of mepB gene expression in MBX-1090-resistant Staphylococcus aureus isolate d20A1 at 0.4 ug/ml by RT-PCR analysis relative to wild type; format: functional
Staphylococcus aureus [18] = assay: Upregulation of conventional hypothetical protein mRNA expression in MBX-1090-resistant Staphylococcus aureus isolate d20A1 at 0.4 ug/ml by RT-PCR analysis relative to wild type; format: functional
Staphylococcus aureus [19] = assay: Downregulation of protein A gene expression in MBX-1090-resistant Staphylococcus aureus isolate d20A1 at 0.4 ug/ml by RT-PCR analysis relative to wild type; format: functional
Staphylococcus aureus [20] = assay: Modulation of ribH gene expression in MBX-1090-resistant Staphylococcus aureus isolate d20A1 at 0.4 ug/ml by RT-PCR analysis relative to wild type; format: functional
Staphylococcus aureus [21] = assay: Modulation of ribA gene expression in MBX-1090-resistant Staphylococcus aureus isolate d20A1 at 0.4 ug/ml by RT-PCR analysis relative to wild type; format: functional
Staphylococcus aureus [22] = assay: Modulation of ribE gene expression in MBX-1090-resistant Staphylococcus aureus isolate d20A1 at 0.4 ug/ml by RT-PCR analysis relative to wild type; format: functional
Staphylococcus aureus [23] = assay: Modulation of ribD gene expression in MBX-1090-resistant Staphylococcus aureus isolate d20A1 at 0.4 ug/ml by RT-PCR analysis relative to wild type; format: functional

Molecule	MIC (Staphylococcus aureus [1])	MIC (Staphylococcus aureus [2])	other results
CN(C)[C@@H]1C(O)=C(C(N)=O)C(=O)[C@@]2(O)C(O)=C3C(=O)c4c(O)cccc4[C@@](C)(O)[C@H]3C[C@@H]12 [TETRACYCLINE]	0.5 µg/mL (≈ 1.13 µM)	0.5 µg/mL (≈ 1.13 µM)	–
CC1(C)S[C@@H]2[C@H](NC(=O)[C@H](N)c3ccccc3)C(=O)N2[C@H]1C(=O)O [AMPICILLIN]	0.0625 µg/mL (≈ 0.179 µM)	0.0625 µg/mL (≈ 0.179 µM)	–
CCN1CCN(c2cc3c(cc2F)c(=O)c(C(=O)O)cn3C2CC2)CC1 [ENROFLOXACIN]	0.125 µg/mL (≈ 0.348 µM)	0.125 µg/mL (≈ 0.348 µM)	–
c1cc2cc(-c3ccc4cc(-c5ccc6oc(C7=NCCN7)cc6c5)[nH]c4c3)[nH]c2cc1C1=NCCN1	0.5 µg/mL (≈ 1.03 µM)	1 µg/mL (≈ 2.06 µM)	MIC (Staphylococcus aureus [3]): 0.25 µg/mL; MIC (Staphylococcus aureus [4]): 0.5 µg/mL (≈ 1.03 µM); MIC (Staphylococcus aureus [5]): 1 µg/mL (≈ 2.06 µM); MIC (Staphylococcus aureus [6]): 1 µg/mL (≈ 2.06 µM); MIC (Staphylococcus aureus [7]): 1 µg/mL; MIC (Staphylococcus aureus [8]): 1 µg/mL (≈ 2.06 µM); MIC (Staphylococcus aureus [9]): 0.25 µg/mL; MIC (Staphylococcus aureus [10]): 1 µg/mL (≈ 2.06 µM); MIC (Staphylococcus aureus [11]): 0.5 µg/mL; MIC (Staphylococcus aureus [12]): 0.5 µg/mL (≈ 1.03 µM); MIC (Staphylococcus aureus [13]): 0.5 µg/mL
CN[C@@H]1[C@H](O)[C@H](NC)[C@H]2O[C@@]3(O)C(=O)C[C@@H](C)O[C@H]3O[C@@H]2[C@H]1O [SPECTINOMYCIN]	128 µg/mL (≈ 385 µM)	128 µg/mL (≈ 385 µM)	–
CC(=O)O[C@H]1C[C@@]2(C)[C@@H](C[C@@H](O)[C@H]3[C@@]4(C)CC[C@@H](O)[C@@H](C)[C@@H]4CC[C@@]32C)/C1=C(\CCC=C(C)C)C(=O)O [FUSIDIC ACID]	0.0625 µg/mL (≈ 0.121 µM)	0.0625 µg/mL (≈ 0.121 µM)	–
CCn1cc(C(=O)O)c(=O)c2ccc(C)nc21 [NALIDIXIC ACID]	100 µg/mL (≈ 431 µM)	50 µg/mL (≈ 215 µM)	–
N=C(N)c1ccc(-c2cc3ccc(C(=N)N)cc3[nH]2)cc1 [DAPI]	–	–	pKa [14]: 11.6
Cc1c2oc3c(C)ccc(C(=O)N[C@@H]4C(=O)N[C@H](C(C)C)C(=O)N5CCC[C@H]5C(=O)N(C)CC(=O)N(C)[C@@H](C(C)C)C(=O)O[C@@H]4C)c3nc-2c(C(=O)N[C@@H]2C(=O)N[C@H](C(C)C)C(=O)N3CCC[C@H]3C(=O)N(C)CC(=O)N(C)[C@@H](C(C)C)C(=O)O[C@@H]2C)c(N)c1=O [DACTINOMYCIN] (I: T[dV]P[Sar][NMeV] / II: T[dV]P[Sar][NMeV]; ester I:1-I:C, II:1-II:C; linker I:N-II:N via Actinocin(1to9))	0.625 µg/mL (≈ 0.498 µM)	0.625 µg/mL (≈ 0.498 µM)	–
CC[C@H]1OC(=O)[C@H](C)[C@@H](O[C@H]2C[C@@](C)(OC)[C@@H](O)[C@H](C)O2)[C@H](C)[C@@H](O[C@@H]2O[C@H](C)C[C@H](N(C)C)[C@H]2O)[C@](C)(O)C[C@@H](C)C(=O)[C@H](C)[C@@H](O)[C@]1(C)O [ERYTHROMYCIN]	1 µg/mL (≈ 1.36 µM)	0.5 µg/mL (≈ 0.681 µM)	–
CN[C@@H]1[C@H](O[C@H]2[C@H](O[C@H]3[C@H](O)[C@@H](O)[C@H](N=C(N)N)[C@@H](O)[C@@H]3N=C(N)N)O[C@@H](C)[C@]2(O)C=O)O[C@@H](CO)[C@H](O)[C@H]1O [STREPTOMYCIN]	32 µg/mL (≈ 55 µM)	128 µg/mL (≈ 220 µM)	Selectivity ratio [15]: 4
Cc1onc(-c2ccccc2)c1C(=O)N[C@@H]1C(=O)N2[C@@H]1SC(C)(C)[C@@H]2C(=O)O [OXACILLIN]	0.125 µg/mL (≈ 0.311 µM)	0.125 µg/mL (≈ 0.311 µM)	–
NC[C@H]1O[C@H](O[C@H]2[C@H](O)[C@@H](O[C@H]3O[C@H](CO)[C@@H](O)[C@H](N)[C@H]3O)[C@H](N)C[C@@H]2N)[C@H](O)[C@@H](O)[C@@H]1O [KANAMYCIN]	2 µg/mL (≈ 4.13 µM)	8 µg/mL (≈ 16.5 µM)	Selectivity ratio [15]: 4
c1cc2cc(-c3ccc(-c4cc5ccc(C6=NCCN6)cc5[nH]4)cc3)[nH]c2cc1C1=NCCN1	0.25 µg/mL (≈ 0.562 µM)	0.5 µg/mL (≈ 1.12 µM)	pKa [14]: 9.6; MIC (Staphylococcus aureus [3]): 0.125 µg/mL; MIC (Staphylococcus aureus [4]): 0.25 µg/mL (≈ 0.562 µM); MIC (Staphylococcus aureus [5]): 0.5 µg/mL (≈ 1.12 µM); MIC (Staphylococcus aureus [6]): 0.5 µg/mL (≈ 1.12 µM); MIC (Staphylococcus aureus [7]): 1 µg/mL; MIC (Staphylococcus aureus [8]): 0.5 µg/mL (≈ 1.12 µM); MIC (Staphylococcus aureus [9]): 0.25 µg/mL; MIC (Staphylococcus aureus [10]): 0.5 µg/mL (≈ 1.12 µM); MIC (Staphylococcus aureus [11]): 0.5 µg/mL; MIC (Staphylococcus aureus [12]): 0.25 µg/mL (≈ 0.562 µM); MIC (Staphylococcus aureus [13]): 8 µg/mL; fold change (FC) (Staphylococcus aureus [16]): 8.7; fold change (FC) (Staphylococcus aureus [17]): 4.2; fold change (FC) (Staphylococcus aureus [18]): 6.8; fold change (FC) (Staphylococcus aureus [19]): 3.1; fold change (FC) (Staphylococcus aureus [20]): 2.1; fold change (FC) (Staphylococcus aureus [21]): 1.2; fold change (FC) (Staphylococcus aureus [22]): 1.2; fold change (FC) (Staphylococcus aureus [23]): 1.3
COc1cc(Cc2cnc(N)nc2N)cc(OC)c1OC [TRIMETHOPRIM]	3.12 µg/mL (≈ 10.8 µM)	3.12 µg/mL (≈ 10.8 µM)	–
O=C(N[C@H](CO)[C@H](O)c1ccc([N+](=O)[O-])cc1)C(Cl)Cl [CHLORAMPHENICOL]	8 µg/mL (≈ 24.8 µM)	8 µg/mL (≈ 24.8 µM)	–
CO[C@H]1/C=C/O[C@@]2(C)Oc3c(C)c(O)c4c(O)c(c(/C=N/N5CCN(C)CC5)c(O)c4c3C2=O)NC(=O)/C(C)=C\C=C\[C@H](C)[C@H](O)[C@@H](C)[C@@H](O)[C@@H](C)[C@H](OC(C)=O)[C@@H]1C [RIFAMPIN]	0.0122 µg/mL (≈ 0.0148 µM)	0.0122 µg/mL (≈ 0.0148 µM)	–
CC1(C)S[C@@H]2[C@H](NC(=O)C(C(=O)O)c3ccccc3)C(=O)N2[C@H]1C(=O)O (stereo partly specified) [CARBENICILLIN]	0.0625 µg/mL (≈ 0.165 µM)	0.0625 µg/mL (≈ 0.165 µM)	–
GENTAMICIN	0.25 µg/mL	–	–
C/C(=C\C(=O)OCCCCCCCCC(=O)O)C[C@@H]1OC[C@H](C[C@@H]2O[C@H]2[C@@H](C)[C@H](C)O)[C@@H](O)[C@H]1O [MUPIROCIN]	0.0312 µg/mL (≈ 0.0624 µM)	0.0312 µg/mL (≈ 0.0624 µM)	–
CO[C@@H]1[C@@H](OC(N)=O)[C@@H](O)[C@H](Oc2ccc3c(O)c(NC(=O)c4ccc(O)c(CC=C(C)C)c4)c(=O)oc3c2C)OC1(C)C [NOVOBIOCIN]	0.125 µg/mL (≈ 0.204 µM)	0.125 µg/mL (≈ 0.204 µM)	–
O=C(O)c1cn(C2CC2)c2cc(N3CCNCC3)c(F)cc2c1=O [CIPROFLOXACIN]	0.195 µg/mL (≈ 0.589 µM)	0.391 µg/mL (≈ 1.18 µM)	Selectivity ratio [15]: 2
